Measurements from ChEMBL document CHEMBL3868590, “Quambalarine B, a Secondary Metabolite from Quambalaria cyanescens with Potential Anticancer Properties” (J Nat Prod, 2016).

How the values were obtained:
[1] = Cmax in human; type: ADME
Jurkat [2] = test: Cytostatic activity against eFluor670-labelled human Jurkat cells assessed as live cells at 10 ng/ml measured immediately after compound addition by Hoechst-33258 staining-based FACS analysis (reference value: 98.2%); type: functional
Jurkat [3] = test: Cytostatic activity against eFluor670-labelled human Jurkat cells assessed as live cells at 10 ng/ml measured on day 1 post dose by Hoechst-33258 staining-based FACS analysis (reference value: 98.2%); type: functional
Jurkat [4] = test: Cytostatic activity against eFluor670-labelled human Jurkat cells assessed as live cells at 10 ng/ml measured on day 2 post dose by Hoechst-33258 staining-based FACS analysis (reference value: 97%); type: functional
Jurkat [5] = test: Cytostatic activity against eFluor670-labelled human Jurkat cells assessed as live cells at 10 ng/ml measured on day 3 post dose by Hoechst-33258 staining-based FACS analysis (reference value: 98.3%); type: functional
Jurkat [6] = test: Cytostatic activity against eFluor670-labelled human Jurkat cells assessed as live cells at 10 ng/ml measured on day 4 post dose by Hoechst-33258 staining-based FACS analysis (reference value: 97.3%); type: functional
Jurkat [7] = test: Cytostatic activity against eFluor670-labelled human Jurkat cells assessed as live cells at 10 ng/ml measured on day 5 post dose by Hoechst-33258 staining-based FACS analysis (reference value: 97%); type: functional
NALM-6 [8] = test: Cytostatic activity against eFluor670-labelled human NALM6 cells assessed as live cells at 5 ng/ml measured immediately after compound addition by Hoechst-33258 staining-based FACS analysis (reference value: 95.8%); type: functional
NALM-6 [9] = test: Cytostatic activity against eFluor670-labelled human NALM6 cells assessed as live cells at 5 ng/ml measured on day 1 by Hoechst-33258 staining-based FACS analysis (reference value: 95.5%); type: functional
NALM-6 [10] = test: Cytostatic activity against eFluor670-labelled human NALM6 cells assessed as live cells at 5 ng/ml measured on day 2 by Hoechst-33258 staining-based FACS analysis (reference value: 97.7%); type: functional
NALM-6 [11] = test: Cytostatic activity against eFluor670-labelled human NALM6 cells assessed as live cells at 5 ng/ml measured on day 3 by Hoechst-33258 staining-based FACS analysis (reference value: 98.6%); type: functional
NALM-6 [12] = test: Cytostatic activity against eFluor670-labelled human NALM6 cells assessed as live cells at 5 ng/ml measured on day 4 by Hoechst-33258 staining-based FACS analysis (reference value: 98.6%); type: functional
NALM-6 [13] = test: Cytostatic activity against eFluor670-labelled human NALM6 cells assessed as live cells at 5 ng/ml measured on day 5 by Hoechst-33258 staining-based FACS analysis (reference value: 98.6%); type: functional
REH [14] = test: Cytostatic activity against eFluor670-labelled human REH cells assessed as live cells at 20 ng/ml measured immediately after compound addition by Hoechst-33258 staining-based FACS analysis (reference value: 44.1%); type: functional
REH [15] = test: Cytostatic activity against eFluor670-labelled human REH cells assessed as live cells at 20 ng/ml measured on day 1 by Hoechst-33258 staining-based FACS analysis (reference value: 89.8%); type: functional
REH [16] = test: Cytostatic activity against eFluor670-labelled human REH cells assessed as live cells at 20 ng/ml measured on day 2 by Hoechst-33258 staining-based FACS analysis (reference value: 90.8%); type: functional
REH [17] = test: Cytostatic activity against eFluor670-labelled human REH cells assessed as live cells at 20 ng/ml measured on day 4 by Hoechst-33258 staining-based FACS analysis (reference value: 88%); type: functional
REH [18] = test: Cytostatic activity against eFluor670-labelled human REH cells assessed as live cells at 20 ng/ml measured on day 5 by Hoechst-33258 staining-based FACS analysis (reference value: 85.6%); type: functional
[19] = Cytotoxicity against PHA/LPS-stimulated CD3-positive T-lymphocytes in eFluor-670-labeled human PBMC assessed as divided cells at 5 ng/ml administered post 18 hrs of PHA/LPS-stimulation measured after 72 hrs by Hoechst-33258 staining-based FACS analysis (reference value: 24.2%); type: toxicity; settings: t-cell
Procedure, shortened: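 PBMC were labelled with 1 μmol/L CPD, stimulated with PHA (5 μg/mL) plus LPS (1 μg/mL), and seeded at 3 × 10^5 cells/well in 300 μL. Compound was added after 18 h and left for 72 h. Cells were stained with anti-CD3. Unstimulated cells set the CPD+ gate. Proliferation index, division index and % divided were calculated for CPD+CD3+ Hoechst-negative cells.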

Cmax [1]	Structure (SMILES)	Activity (Jurkat [2])	Activity (Jurkat [3])	Activity (Jurkat [4])	Activity (Jurkat [5])	Activity (Jurkat [6])	Activity (Jurkat [7])	Activity (NALM-6 [8])	Activity (NALM-6 [9])	Activity (NALM-6 [10])	Activity (NALM-6 [11])	Activity (NALM-6 [12])	Activity (NALM-6 [13])	Activity (REH [14])	Activity (REH [15])	Activity (REH [16])	Activity (REH [17])	Activity (REH [18])	Activity [19]
> 1000 µM	CN(Cc1cnc2nc(N)nc(N)c2n1)c1ccc(C(=O)N[C@@H](CCC(=O)O)C(=O)O)cc1 [METHOTREXATE]																		
	COc1cccc2c1C(=O)c1c(O)c3c(c(O)c1C2=O)C[C@@](O)(C(=O)CO)C[C@@H]3O[C@H]1C[C@H](N)[C@H](O)[C@H](C)O1 [DOXORUBICIN]	98.2%	97%	78.5%	42.8%	9.46%	10.5%	95.8%	95.2%	96.5%	96.3%	93.8%	87.8%	44.1%	73.5%	26.7%	2.72%	1.19%	18.1%
